Test results taken from ChEMBL document CHEMBL4706700, “Oxa-adamantyl cannabinoids” (Bioorg Med Chem Lett, 2021).
Activity calls are given as the source filed them. The calls are words filed in the database; no cut-off is given here.

Key:
Cannabinoid receptor 2 [1] = target: T1, Cannabinoid receptor 2 (Homo sapiens, UniProt P34972); assay: Displacement of [3H]CP55940 from human CB2 receptor expressed in HEK293 cell membrane by scintillation counting method; type: cell membranes
Outline: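 Receptor source is rat brain membranes (CB1) or membranes from HEK293 cells expressing mouse or human CB2. Ki from competition curves by nonlinear regression. Ki is the mean of three independent experiments, each in triplicate.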

Cannabinoid receptor 2 [2] = target: Cannabinoid receptor 2 (Mus musculus, UniProt P47936); assay: Displacement of [3H]CP55940 from mouse CB2 receptor expressed in HEK293 cell membrane by scintillation counting method; type: cell membranes
Outline: (§1)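 Competition binding with [3H]CP-55,940. Receptor source is rat brain membranes (CB1) or membranes from HEK293 cells expressing mouse or human CB2. Ki from competition curves by nonlinear regression. Ki is the mean of three independent experiments, each in triplicate.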

Cannabinoid receptor 1 [3] = target: T2, Cannabinoid receptor 1 (Rattus norvegicus, UniProt P20272); assay: Displacement of [3H]CP55940 from rat brain CB1 receptor by scintillation counting method; type: tissue-based; outline: as §1
Cannabinoid receptor 2 [4] = target: T1, Cannabinoid receptor 2; assay: Agonist activity at human CB2 receptor expressed in HEK293 cells assessed as decrease in forskolin-stimulated cAMP level up to 2.3 uM stimulated for 30 mins followed by Eu-cAMP tracer addition and measured after 60 mins; type: functional, cell-based; conditions: dose microM <=2.3, time 90.0 min
Outline: (§2)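 cAMP accumulation stimulated by forskolin, in HEK293 cells expressing rCB1 or hCB2. Forskolin-stimulated level set to 100%. EC50 obtained by nonlinear regression. […] Values are the average of two independent experiments, each run in triplicate.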

[5] = target: Cannabinoid receptor 1 (Rattus norvegicus) (UniProt P20272); assay: Agonist activity at rat CB1 receptor expressed in HEK293 cells assessed as inhibition of forskolin-stimulated cAMP level stimulated for 30 mins followed by Eu-cAMP tracer addition and measured after 60 mins; type: functional, cell-based; conditions: filed as agonist, time 90.0 min; outline: as §2
[6] = target: Cannabinoid receptor 1 (Rattus norvegicus) (UniProt P20272); assay: Agonist activity at rat CB1 receptor expressed in HEK293 cells assessed as inhibition of forskolin-stimulated cAMP level stimulated for 30 mins followed by Eu-cAMP tracer addition and measured after 60 mins relative to control; type: functional, cell-based; conditions: filed as agonist, time 90.0 min; outline: as §2
Cannabinoid receptor 1 [7] = target: T2, Cannabinoid receptor 1; assay: Agonist activity at rat […] CB1 receptor assessed as decrease in forskolin-stimulated cAMP level stimulated for 30 mins followed by Eu-cAMP tracer addition and measured after 60 mins; type: functional
Cannabinoid receptor 2 [8] = target: T1, Cannabinoid receptor 2; assay: Irreversible binding affinity to human CB2 receptor expressed in HEK293 cells assessed as inhibition of [3H]CP55940 binding to receptor at 10 fold Ki by saturation curve assay relative to control; type: cell-based
Outline: (§3)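 Rat brain CB1 or HEK293 hCB2 membranes pretreated with the isothiocyanate ligand, then run in [3H]CP-55,940 saturation binding. Controls were processed in parallel without ligand. Percent covalent labeling = [Bmax(control) − Bmax(ligand)]/Bmax(control). At least two independent experiments in triplicate; mean ± SEM.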

[9] = target: Cannabinoid receptor 1 (Rattus norvegicus) (UniProt P20272); assay: Irreversible binding affinity to rat brain CB1 receptor assessed as inhibition of [3H]CP55940 binding to receptor at 10 fold Ki by saturation curve assay relative to control; type: tissue-based; conditions: filed as agonist; outline: as §3
[10] = Selectivity ratio of Ki for displacement of [3H]CP55940 from human CB2 receptor expressed in HEK293 cells to Ki for displacement of [3H]CP55940 from mouse CB2 receptor expressed in HEK293 cells; type: cell-based

Chain of Cannabinoid receptor 1 (Rattus norvegicus) (P20272 whole entry): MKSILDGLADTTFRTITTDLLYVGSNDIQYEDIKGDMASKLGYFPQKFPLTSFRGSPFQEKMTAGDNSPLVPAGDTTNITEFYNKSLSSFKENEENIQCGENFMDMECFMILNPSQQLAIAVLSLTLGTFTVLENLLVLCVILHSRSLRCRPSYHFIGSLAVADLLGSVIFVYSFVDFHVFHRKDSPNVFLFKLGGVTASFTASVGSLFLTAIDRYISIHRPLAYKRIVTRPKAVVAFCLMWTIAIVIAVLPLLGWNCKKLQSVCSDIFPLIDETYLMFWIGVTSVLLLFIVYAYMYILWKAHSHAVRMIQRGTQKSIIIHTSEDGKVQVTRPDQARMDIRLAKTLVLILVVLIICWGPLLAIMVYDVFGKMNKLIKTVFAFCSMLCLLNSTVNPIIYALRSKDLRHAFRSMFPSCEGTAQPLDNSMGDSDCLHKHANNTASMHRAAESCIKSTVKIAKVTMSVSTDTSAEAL
T2 sequence (P20272 whole entry): as above
T1 sequence (P34972 whole entry): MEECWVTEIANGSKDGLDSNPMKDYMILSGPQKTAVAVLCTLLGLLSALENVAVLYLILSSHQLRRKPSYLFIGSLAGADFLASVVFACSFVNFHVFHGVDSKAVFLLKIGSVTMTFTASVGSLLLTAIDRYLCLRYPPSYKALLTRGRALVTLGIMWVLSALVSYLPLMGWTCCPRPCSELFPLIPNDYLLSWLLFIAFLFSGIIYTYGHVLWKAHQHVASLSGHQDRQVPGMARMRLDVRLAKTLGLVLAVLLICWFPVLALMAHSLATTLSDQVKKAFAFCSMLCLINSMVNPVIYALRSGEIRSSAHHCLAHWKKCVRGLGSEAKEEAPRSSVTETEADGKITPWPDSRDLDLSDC
Chain of Cannabinoid receptor 2 (Mus musculus, UniProt P47936) (P47936 whole entry): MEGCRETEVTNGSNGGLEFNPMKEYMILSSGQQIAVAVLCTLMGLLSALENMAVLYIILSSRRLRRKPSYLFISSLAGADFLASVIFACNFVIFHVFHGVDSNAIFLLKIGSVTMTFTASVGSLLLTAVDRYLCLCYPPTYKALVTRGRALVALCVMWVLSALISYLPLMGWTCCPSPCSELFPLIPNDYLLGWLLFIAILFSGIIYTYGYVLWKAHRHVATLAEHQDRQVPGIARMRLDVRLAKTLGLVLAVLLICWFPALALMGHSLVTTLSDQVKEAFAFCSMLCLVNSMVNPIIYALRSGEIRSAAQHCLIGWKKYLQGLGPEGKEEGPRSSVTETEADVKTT

Row | SMILES | Ki (Cannabinoid receptor 2 [1]) [nM] | Ki (Cannabinoid receptor 2 [2]) [nM] | Ki (Cannabinoid receptor 1 [3]) [nM] | Activity (Cannabinoid receptor 2 [4]) | inhibition [5] | Emax [6] [%] | EC50 (Cannabinoid receptor 1 [7]) [nM] | Bmax (Cannabinoid receptor 2 [8]) [%] | Bmax [9] [%] | Ratio Ki [10]
1 | CC1(C)Oc2cc(C34CC5CC(CC(C(N)=O)(C5)O3)C4)cc(O)c2[C@@H]2C[C@H](CO)CC[C@H]21 | 91.8 | 34.9 | 10.8 | – | – | – | – | – | – | –
2 | CC1(C)Oc2cc(C34CC5CC(CC(CN=[N+]=[N-])(C5)O3)C4)cc(O)c2[C@@H]2C[C@H](CO)CC[C@H]21 | 2.2 | 0.7 | 2 | inactive | Dose-dependent effect | 93 | 0.9 | – | – | –
3 | CC1(C)Oc2cc(C34CC5CC(CC(CN=C=S)(C5)O3)C4)cc(O)c2[C@@H]2C[C@H](O)CC[C@H]21 | 3.6 | 9.5 | 4.8 | inactive | Dose-dependent effect | 88 | 0.8 | 32 | 65 | –
4 | CC1(C)Oc2cc(C34CC5CC(CC(CN=C=S)(C5)O3)C4)cc(O)c2[C@@H]2C[C@H](CO)CC[C@H]21 | 4.7 | 6.6 | 8.4 | inactive | Dose-dependent effect | 94 | 0.9 | – | – | –
5 | CC1(C)Oc2cc(C34CC5CC(CC(C#N)(C5)O3)C4)cc(O)c2[C@@H]2C[C@H](O)CC[C@H]21 | 31.7 | 1.6 | 26.6 | – | – | – | – | – | – | 20
6 | CC1(C)Oc2cc(C34CC5CC(CC(CN=[N+]=[N-])(C5)O3)C4)cc(O)c2[C@@H]2C[C@H](O)CC[C@H]21 | 3.1 | 2.7 | 2.3 | inactive | Dose-dependent effect | 87 | 3.1 | – | – | –
7 | CCCCCCC(C)(C)c1ccc([C@@H]2C[C@H](O)CC[C@H]2CCCO)c(O)c1 | – | – | – | – | Dose-dependent effect | – | – | – | – | –
8 | CC1(C)Oc2cc(C34CC5CC(CC(C(N)=O)(C5)O3)C4)cc(O)c2[C@@H]2C[C@H](O)CC[C@H]21 | 369 | 865 | 28.7 | – | – | – | – | – | – | –
